# Test results from ChEMBL document CHEMBL5303300, “EUbOPEN Chemogenomics Library - Multiplex” (2023).
# Values joined by “and” are separate entries in the source; they are usually repeats but may differ in a detail not shown here. Equal entries are not always repeated.
# How the values were obtained:
# Assay type in all cases: toxicity, cell-based
# [1] = system: Fibroblast; experiment: Multiplex assay against human fibroblast; settings: number of replicates 2
# Method in brief: (§1)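 Phenotypes for tubulin, mitochondrial mass and membrane permeability are expressed as per cents of healthy-nucleus cells. Cells were stained live at seeding with Hoechst33342, BioTracker Green Microtubule Cytoskeleton Dye, MitoTracker Red and Annexin V Alexa Fluor 680, then imaged after compound addition on a CQ1 microscope at 37°C and 5% CO2. Machine-learning gating in CellPathfinder separated Hoechst high-intensity objects from normal cells, divided normal cells by nuclear state (healthy, pyknosed, fragmented) and divided pyknosed cells into mitotic or apoptotic.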
# [2] = system: HEK-293T; experiment: Multiplex assay against HEK293T; settings: human, number of replicates 2; method in brief: as §1
# [3] = system: U2OS; experiment: Multiplex assay against U2OS; settings: human, number of replicates 2; method in brief: as §1
# [4] = 12 h, 1 µM, compound concentration 1 uM
# [5] = 12 h, 10 µM, compound concentration 10 uM
# [6] = 24 h, 1 µM, compound concentration 1 uM
# [7] = 24 h, 10 µM, compound concentration 10 uM
# [8] = 48 h, 1 µM, compound concentration 1 uM
# [9] = 48 h, 10 µM, compound concentration 10 uM
smiles,measurement,setting,value
Cn1c(Nc2c(Cl)cccc2Cl)nc2ccc3nc[nH]c(=O)c3c21,Population Apoptotic (%),[1]; [4],43% and 47%
same,Population Fragmented Nuclei (%),[1]; [4],10% and 5%
same,Population Healthy Nuclei (%),[1]; [4],56% and 67%
same,Population Hoechst High Intensity Objects (%),[1]; [4],0%
same,Population Membrane Permeable-Phenotype (%),[1]; [4],10% and 6%
same,Population Mitochondria Different-Phenotype (%),[1]; [4],1% and 2%
same,Population Mitotic Cells (%),[1]; [4],56% and 52%
same,Population Normal (%),[1]; [4],100%
same,Population Pyknosed Nuclei (%),[1]; [4],32% and 26%
same,Population Tubulin-Different-Phenotype (%),[1]; [4],11% and 14%
same,Total Cell Count,[1]; [4],169 and 189
same,Population Apoptotic (%),[1]; [5],40% and 37%
same,Population Fragmented Nuclei (%),[1]; [5],8% and 17%
same,Population Healthy Nuclei (%),[1]; [5],62% and 69%
same,Population Hoechst High Intensity Objects (%),[1]; [5],0%
same,Population Membrane Permeable-Phenotype (%),[1]; [5],10% and 5%
same,Population Mitochondria Different-Phenotype (%),[1]; [5],4% and 3%
same,Population Mitotic Cells (%),[1]; [5],59% and 62%
same,Population Normal (%),[1]; [5],100%
same,Population Pyknosed Nuclei (%),[1]; [5],28% and 12%
same,Population Tubulin-Different-Phenotype (%),[1]; [5],18% and 23%
same,Total Cell Count,[1]; [5],156 and 195
same,Population Apoptotic (%),[1]; [6],53% and 47%
same,Population Fragmented Nuclei (%),[1]; [6],8% and 10%
same,Population Healthy Nuclei (%),[1]; [6],54% and 57%
same,Population Hoechst High Intensity Objects (%),[1]; [6],0%
same,Population Membrane Permeable-Phenotype (%),[1]; [6],12% and 11%
same,Population Mitochondria Different-Phenotype (%),[1]; [6],1% and 3%
same,Population Mitotic Cells (%),[1]; [6],46% and 52%
same,Population Normal (%),[1]; [6],100%
same,Population Pyknosed Nuclei (%),[1]; [6],36% and 32%
same,Population Tubulin-Different-Phenotype (%),[1]; [6],10% and 18%
same,Total Cell Count,[1]; [6],152 and 202
same,Population Apoptotic (%),[1]; [7],43% and 41%
same,Population Fragmented Nuclei (%),[1]; [7],16% and 14%
same,Population Healthy Nuclei (%),[1]; [7],54% and 72%
same,Population Hoechst High Intensity Objects (%),[1]; [7],0%
same,Population Membrane Permeable-Phenotype (%),[1]; [7],9% and 6%
same,Population Mitochondria Different-Phenotype (%),[1]; [7],3% and 1%
same,Population Mitotic Cells (%),[1]; [7],56% and 58%
same,Population Normal (%),[1]; [7],100%
same,Population Pyknosed Nuclei (%),[1]; [7],28% and 13%
same,Population Tubulin-Different-Phenotype (%),[1]; [7],19% and 11%
same,Total Cell Count,[1]; [7],152 and 183
same,Population Apoptotic (%),[1]; [8],59% and 61%
same,Population Fragmented Nuclei (%),[1]; [8],15% and 14%
same,Population Healthy Nuclei (%),[1]; [8],55% and 62%
same,Population Hoechst High Intensity Objects (%),[1]; [8],2% and 0%
same,Population Membrane Permeable-Phenotype (%),[1]; [8],17% and 10%
same,Population Mitochondria Different-Phenotype (%),[1]; [8],2%
same,Population Mitotic Cells (%),[1]; [8],40% and 38%
same,Population Normal (%),[1]; [8],97% and 100%
same,Population Pyknosed Nuclei (%),[1]; [8],29% and 23%
same,Population Tubulin-Different-Phenotype (%),[1]; [8],17% and 13%
same,Total Cell Count,[1]; [8],128 and 187
same,Population Apoptotic (%),[1]; [9],94% and 87%
same,Population Fragmented Nuclei (%),[1]; [9],18%
same,Population Healthy Nuclei (%),[1]; [9],26% and 35%
same,Population Hoechst High Intensity Objects (%),[1]; [9],0%
same,Population Mitochondria Different-Phenotype (%),[1]; [9],0%
same,Population Mitotic Cells (%),[1]; [9],5% and 12%
same,Population Normal (%),[1]; [9],100%
same,Population Pyknosed Nuclei (%),[1]; [9],54% and 46%
same,Population Tubulin-Different-Phenotype (%),[1]; [9],37% and 16%
same,Total Cell Count,[1]; [9],131 and 170
same,Population Apoptotic (%),[2]; [4],65% and 53%
same,Population Fragmented Nuclei (%),[2]; [4],4% and 5%
same,Population Healthy Nuclei (%),[2]; [4],77% and 80%
same,Population Hoechst High Intensity Objects (%),[2]; [4],16% and 8%
same,Population Membrane Permeable-Phenotype (%),[2]; [4],5% and 2%
same,Population Mitochondria Different-Phenotype (%),[2]; [4],17% and 11%
same,Population Mitotic Cells (%),[2]; [4],34% and 46%
same,Population Normal (%),[2]; [4],84% and 91%
same,Population Pyknosed Nuclei (%),[2]; [4],18% and 14%
same,Population Tubulin-Different-Phenotype (%),[2]; [4],41% and 37%
same,Total Cell Count,[2]; [4],450 and 596
same,Population Apoptotic (%),[2]; [5],29% and 35%
same,Population Fragmented Nuclei (%),[2]; [5],1%
same,Population Healthy Nuclei (%),[2]; [5],81% and 86%
same,Population Hoechst High Intensity Objects (%),[2]; [5],4% and 5%
same,Population Membrane Permeable-Phenotype (%),[2]; [5],1% and 2%
same,Population Mitochondria Different-Phenotype (%),[2]; [5],17% and 12%
same,Population Mitotic Cells (%),[2]; [5],70% and 64%
same,Population Normal (%),[2]; [5],95% and 94%
same,Population Pyknosed Nuclei (%),[2]; [5],16% and 11%
same,Population Tubulin-Different-Phenotype (%),[2]; [5],40% and 36%
same,Total Cell Count,[2]; [5],676 and 839
same,Population Apoptotic (%),[2]; [6],72% and 39%
same,Population Fragmented Nuclei (%),[2]; [6],7% and 10%
same,Population Healthy Nuclei (%),[2]; [6],78% and 79%
same,Population Hoechst High Intensity Objects (%),[2]; [6],10% and 7%
same,Population Membrane Permeable-Phenotype (%),[2]; [6],2%
same,Population Mitochondria Different-Phenotype (%),[2]; [6],6% and 1%
same,Population Mitotic Cells (%),[2]; [6],27% and 60%
same,Population Normal (%),[2]; [6],89% and 92%
same,Population Pyknosed Nuclei (%),[2]; [6],14% and 10%
same,Population Tubulin-Different-Phenotype (%),[2]; [6],24% and 13%
same,Total Cell Count,[2]; [6],675 and 1010
same,Population Apoptotic (%),[2]; [7],21% and 17%
same,Population Fragmented Nuclei (%),[2]; [7],2%
same,Population Healthy Nuclei (%),[2]; [7],85% and 81%
same,Population Hoechst High Intensity Objects (%),[2]; [7],3%
same,Population Membrane Permeable-Phenotype (%),[2]; [7],2%
same,Population Mitochondria Different-Phenotype (%),[2]; [7],4% and 3%
same,Population Mitotic Cells (%),[2]; [7],78% and 82%
same,Population Normal (%),[2]; [7],96%
same,Population Pyknosed Nuclei (%),[2]; [7],12% and 15%
same,Population Tubulin-Different-Phenotype (%),[2]; [7],16% and 18%
same,Total Cell Count,[2]; [7],1151 and 1278
same,Population Apoptotic (%),[2]; [8],36% and 15%
same,Population Fragmented Nuclei (%),[2]; [8],12% and 15%
same,Population Healthy Nuclei (%),[2]; [8],81% and 80%
same,Population Hoechst High Intensity Objects (%),[2]; [8],10% and 8%
same,Population Membrane Permeable-Phenotype (%),[2]; [8],2% and 3%
same,Population Mitochondria Different-Phenotype (%),[2]; [8],1% and 0%
same,Population Mitotic Cells (%),[2]; [8],63% and 84%
same,Population Normal (%),[2]; [8],89% and 91%
same,Population Pyknosed Nuclei (%),[2]; [8],5% and 4%
same,Population Tubulin-Different-Phenotype (%),[2]; [8],4% and 5%
same,Total Cell Count,[2]; [8],1439 and 2070
same,Population Apoptotic (%),[2]; [9],19% and 27%
same,Population Fragmented Nuclei (%),[2]; [9],4%
same,Population Healthy Nuclei (%),[2]; [9],79% and 76%
same,Population Hoechst High Intensity Objects (%),[2]; [9],3%
same,Population Membrane Permeable-Phenotype (%),[2]; [9],4%
same,Population Mitochondria Different-Phenotype (%),[2]; [9],3%
same,Population Mitotic Cells (%),[2]; [9],80% and 72%
same,Population Normal (%),[2]; [9],96%
same,Population Pyknosed Nuclei (%),[2]; [9],16% and 18%
same,Population Tubulin-Different-Phenotype (%),[2]; [9],16% and 24%
same,Total Cell Count,[2]; [9],1576 and 1527
same,Population Apoptotic (%),[3]; [4],40% and 66%
same,Population Healthy Nuclei (%),[3]; [4],64% and 87%
same,Population Hoechst High Intensity Objects (%),[3]; [4],0%
same,Population Membrane Permeable-Phenotype (%),[3]; [4],0% and 1%
same,Population Mitochondria Different-Phenotype (%),[3]; [4],0%
same,Population Mitotic Cells (%),[3]; [4],60% and 33%
same,Population Normal (%),[3]; [4],100%
same,Population Pyknosed Nuclei (%),[3]; [4],10% and 7%
same,Population Tubulin-Different-Phenotype (%),[3]; [4],100% and 96%
same,Population Apoptotic (%),[3]; [5],66% and 52%
same,Population Healthy Nuclei (%),[3]; [5],59% and 84%
same,Population Hoechst High Intensity Objects (%),[3]; [5],0%
same,Population Membrane Permeable-Phenotype (%),[3]; [5],0% and 1%
same,Population Mitochondria Different-Phenotype (%),[3]; [5],0% and 1%
same,Population Mitotic Cells (%),[3]; [5],33% and 47%
same,Population Normal (%),[3]; [5],100% and 99%
same,Population Pyknosed Nuclei (%),[3]; [5],11% and 10%
same,Population Tubulin-Different-Phenotype (%),[3]; [5],56% and 81%
same,Population Apoptotic (%),[3]; [6],50% and 53%
same,Population Healthy Nuclei (%),[3]; [6],62% and 87%
same,Population Hoechst High Intensity Objects (%),[3]; [6],0%
same,Population Membrane Permeable-Phenotype (%),[3]; [6],0% and 2%
same,Population Mitochondria Different-Phenotype (%),[3]; [6],2% and 0%
same,Population Mitotic Cells (%),[3]; [6],50% and 46%
same,Population Normal (%),[3]; [6],100%
same,Population Pyknosed Nuclei (%),[3]; [6],10% and 8%
same,Population Tubulin-Different-Phenotype (%),[3]; [6],100% and 95%
same,Population Apoptotic (%),[3]; [7],75% and 45%
same,Population Healthy Nuclei (%),[3]; [7],55% and 78%
same,Population Hoechst High Intensity Objects (%),[3]; [7],1% and 0%
same,Population Membrane Permeable-Phenotype (%),[3]; [7],2%
same,Population Mitochondria Different-Phenotype (%),[3]; [7],0%
same,Population Mitotic Cells (%),[3]; [7],25% and 54%
same,Population Normal (%),[3]; [7],98% and 100%
same,Population Pyknosed Nuclei (%),[3]; [7],11% and 13%
same,Population Tubulin-Different-Phenotype (%),[3]; [7],68% and 77%
same,Population Apoptotic (%),[3]; [8],56% and 75%
same,Population Healthy Nuclei (%),[3]; [8],58% and 89%
same,Population Hoechst High Intensity Objects (%),[3]; [8],0%
same,Population Membrane Permeable-Phenotype (%),[3]; [8],0% and 1%
same,Population Mitochondria Different-Phenotype (%),[3]; [8],0%
same,Population Mitotic Cells (%),[3]; [8],43% and 25%
same,Population Normal (%),[3]; [8],100% and 99%
same,Population Pyknosed Nuclei (%),[3]; [8],20% and 7%
same,Population Tubulin-Different-Phenotype (%),[3]; [8],100% and 97%
same,Population Apoptotic (%),[3]; [9],75% and 67%
same,Population Healthy Nuclei (%),[3]; [9],21% and 58%
same,Population Hoechst High Intensity Objects (%),[3]; [9],1% and 0%
same,Population Membrane Permeable-Phenotype (%),[3]; [9],5% and 10%
same,Population Mitochondria Different-Phenotype (%),[3]; [9],5% and 2%
same,Population Mitotic Cells (%),[3]; [9],24% and 32%
same,Population Normal (%),[3]; [9],98% and 99%
same,Population Pyknosed Nuclei (%),[3]; [9],34% and 28%
same,Population Tubulin-Different-Phenotype (%),[3]; [9],61% and 74%
